Here are results for three compounds from ChEMBL document CHEMBL3997810, “A Novel Potent Anticancer Compound Optimized from a Natural Oridonin Scaffold Induces Apoptosis and Cell Cycle Arrest through the Mitochondrial Pathway” (J Med Chem, 2017).

Active and inactive are the calls of the source. The rule behind the calls is not given here.

The subject of the first assay is MCF7. As to the kind of experiment: Cytotoxicity against human MCF7 cells at 10 to 50 uM after 24 hrs by LDH assay. It counts as functional, cell-based.
Settings: not given
The method in brief: (§1)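 Membrane integrity assay on MCF-7 and Bel-7402 cells seeded at ~5 × 10^3 per well for 24 h, then given compounds at 10, 20 or 50 μM. Culture medium collected and assayed with CytoTox-ONE LDH reagent for 10 min, followed by stop solution. Fluorescence read at Ex 560/Em 590 nm. Expressed as percentage of unstimulated cells.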
For `C=C1C(=O)[C@]23[C@H](O)[C@H]1CC[C@H]2[C@]12C=CC(=O)C(C)(C)[C@H]1[C@H](O)[C@]3(O)OC2`, the outcome was inactive.

As for `C=C1C(=O)[C@]23[C@H](O)[C@H]1CC[C@H]2[C@@]12CO[C@@]3(O)[C@@H](O)[C@@H]1C(C)(C)C[C@H]1O[C@H]12`, the outcome was inactive.

For another assay, the system named is Bel-7402. As to the kind of experiment: Cytotoxicity against human Bel7402 cells at 10 to 50 uM after 24 hrs by LDH assay. Type of assay: functional, cell-based.
Settings: not given
The method in brief: as §1
As to `C=C1C(=O)[C@]23[C@H](O)[C@H]1CC[C@H]2[C@]12C=CC(=O)C(C)(C)[C@H]1[C@H](O)[C@]3(O)OC2`, the result was inactive.

As for `C=C1C(=O)[C@]23[C@H](O)[C@H]1CC[C@H]2[C@@]12CO[C@@]3(O)[C@@H](O)[C@@H]1C(C)(C)C[C@H]1O[C@H]12`, the outcome was inactive.

System in a further assay: not listed separately
Description: Selectivity ratio of IC50 for human L02 cells to IC50 for human Bel7402 cells.
Settings: not given
In the case of `C=C1C(=O)[C@]23[C@H](OC(=O)c4cccc(C)c4)[C@H]1CC[C@H]2[C@]12C=CCC(C)(C)[C@H]1[C@H](O)[C@]3(O)OC2`, the “Ratio IC50” value is listed as 14.58.

The test system of a further assay is Bel-7402. Description: Antiproliferative activity against human Bel7402 cells after 72 hrs by MTT assay. Type of assay: functional, cell-based. Conditions: Bel-7402, 72 h. The method in brief:
(§2)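 MGC-803 and MCF-7 cells grown in DMEM (MCF-7 with 1× NEAA); Bel-7402 and K562 grown in RPMI 1640; all media with 10% FBS. Cells seeded at 3500/well, pre-incubated 24 h, then exposed to compounds in fresh medium (DMSO ≤0.25%) for 72 h at 37 °C. MTT read-out at 570 nm. Quadruplicate wells, repeated three times; means ± SD (n = 3).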
On to `C=C1C(=O)[C@]23[C@H](O)[C@H]1CC[C@H]2[C@]12C=CC(=O)C(C)(C)[C@H]1[C@H](O)[C@]3(O)OC2`, for which the IC50 was 3.43 µM.

Regarding `C=C1C(=O)[C@]23[C@H](OC(=O)c4cccc(C)c4)[C@H]1CC[C@H]2[C@]12C=CCC(C)(C)[C@H]1[C@H](O)[C@]3(O)OC2`, the IC50 stood at 0.45 µM.

`C=C1C(=O)[C@]23[C@H](O)[C@H]1CC[C@H]2[C@@]12CO[C@@]3(O)[C@@H](O)[C@@H]1C(C)(C)C[C@H]1O[C@H]12` registered a 50% inhibitory concentration (IC50) of 5.77 µM.

Another assay relates to MCF7. As to the kind of experiment: Antiproliferative activity against human MCF7 cells after 72 hrs by MTT assay. It counts as functional, cell-based. Conditions: MCF7, 72 h. In outline: as §2
Regarding `C=C1C(=O)[C@]23[C@H](O)[C@H]1CC[C@H]2[C@]12C=CC(=O)C(C)(C)[C@H]1[C@H](O)[C@]3(O)OC2`, half-maximal inhibition (IC50) required 11.1 µM.

As for `C=C1C(=O)[C@]23[C@H](OC(=O)c4cccc(C)c4)[C@H]1CC[C@H]2[C@]12C=CCC(C)(C)[C@H]1[C@H](O)[C@]3(O)OC2`, 0.18 µM corresponded to half-maximal inhibition (IC50).

The compound `C=C1C(=O)[C@]23[C@H](O)[C@H]1CC[C@H]2[C@@]12CO[C@@]3(O)[C@@H](O)[C@@H]1C(C)(C)C[C@H]1O[C@H]12` returned an IC50 of 5.37 µM.

A further assay relates to BEL-7404 tumor cell line. As to the kind of experiment: Antiproliferative activity against human Bel7404 cells after 48 hrs by MTT assay. It counts as functional, cell-based. The conditions noted are these: BEL-7404, 48 h. The method in brief:
(§3)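 Colorimetric MTT assay. KB-3-1, NCI-H460 and Bel-7404 cells were seeded at 4000 cells/well; resistant KB/CP4, NCI-H460/MX20 and Bel-7404/CP20 were seeded at 7000 cells/well. Cells were pre-incubated 24 h at 37 °C, 5% CO2, then exposed to a compound concentration series for 48 h with DMSO ≤0.25%. Absorbance read at 570 nm. Quadruplicate wells, three repeats; means ± SD.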
The compound `C=C1C(=O)[C@]23[C@H](O)[C@H]1CC[C@H]2[C@]12C=CC(=O)C(C)(C)[C@H]1[C@H](O)[C@]3(O)OC2` had a half-maximal inhibitory concentration (IC50) of 16.2 µM.

Take `C=C1C(=O)[C@]23[C@H](OC(=O)c4cccc(C)c4)[C@H]1CC[C@H]2[C@]12C=CCC(C)(C)[C@H]1[C@H](O)[C@]3(O)OC2`: the IC50 turned out to be 6.56 µM.

In the case of `C=C1C(=O)[C@]23[C@H](O)[C@H]1CC[C@H]2[C@@]12CO[C@@]3(O)[C@@H](O)[C@@H]1C(C)(C)C[C@H]1O[C@H]12`, the IC50 amounted to 13.7 µM.

A further assay relates to K562. As to the kind of experiment: Antiproliferative activity against human K562 cells after 72 hrs by MTT assay. Conditions: K562, 72 h. It counts as functional, cell-based. In outline: as §2
As to `C=C1C(=O)[C@]23[C@H](O)[C@H]1CC[C@H]2[C@]12C=CC(=O)C(C)(C)[C@H]1[C@H](O)[C@]3(O)OC2`, the IC50 was found to be 2.79 µM.

`C=C1C(=O)[C@]23[C@H](OC(=O)c4cccc(C)c4)[C@H]1CC[C@H]2[C@]12C=CCC(C)(C)[C@H]1[C@H](O)[C@]3(O)OC2` displayed an IC50 of 1.27 µM.

As to `C=C1C(=O)[C@]23[C@H](O)[C@H]1CC[C@H]2[C@@]12CO[C@@]3(O)[C@@H](O)[C@@H]1C(C)(C)C[C@H]1O[C@H]12`, half-maximal inhibition (IC50) was put at 1.59 µM.

System in a further assay: not listed separately
Description: Selectivity ratio of IC50 for human KB/CP4 cells to IC50 for human KB-3-1 cells.
Settings: not given
As to `C=C1C(=O)[C@]23[C@H](O)[C@H]1CC[C@H]2[C@]12C=CC(=O)C(C)(C)[C@H]1[C@H](O)[C@]3(O)OC2`, the “Ratio IC50” value is given as under 1.

For `C=C1C(=O)[C@]23[C@H](OC(=O)c4cccc(C)c4)[C@H]1CC[C@H]2[C@]12C=CCC(C)(C)[C@H]1[C@H](O)[C@]3(O)OC2`, the “Ratio IC50” value is under 1.

Consider `C=C1C(=O)[C@]23[C@H](O)[C@H]1CC[C@H]2[C@@]12CO[C@@]3(O)[C@@H](O)[C@@H]1C(C)(C)C[C@H]1O[C@H]12`, for which the “Ratio IC50” value is on record as under 1.

System in a further assay: not listed separately
Description: Antiproliferative activity against human NCI-H460/MX20 cells after 48 hrs by MTT assay. Conditions: NCI-H460/MX20, 48 h. Type of assay: functional, cell-based. The method in brief: as §3
For `C=C1C(=O)[C@]23[C@H](O)[C@H]1CC[C@H]2[C@]12C=CC(=O)C(C)(C)[C@H]1[C@H](O)[C@]3(O)OC2`, the IC50 was 54 µM.

The compound `C=C1C(=O)[C@]23[C@H](OC(=O)c4cccc(C)c4)[C@H]1CC[C@H]2[C@]12C=CCC(C)(C)[C@H]1[C@H](O)[C@]3(O)OC2` yielded an IC50 of 14.2 µM.

As to `C=C1C(=O)[C@]23[C@H](O)[C@H]1CC[C@H]2[C@@]12CO[C@@]3(O)[C@@H](O)[C@@H]1C(C)(C)C[C@H]1O[C@H]12`, the IC50 is 11.2 µM.

In another assay the test system is MGC-803. As to the kind of experiment: Antiproliferative activity against human MGC803 cells after 72 hrs by MTT assay. Conditions: MGC-803, 72 h. It counts as functional, cell-based. The method in brief: as §2
As to `C=C1C(=O)[C@]23[C@H](O)[C@H]1CC[C@H]2[C@]12C=CC(=O)C(C)(C)[C@H]1[C@H](O)[C@]3(O)OC2`, the IC50 turned out to be 5.58 µM.

Compound `C=C1C(=O)[C@]23[C@H](OC(=O)c4cccc(C)c4)[C@H]1CC[C@H]2[C@]12C=CCC(C)(C)[C@H]1[C@H](O)[C@]3(O)OC2` came in with a 50% inhibitory concentration (IC50) of 1.02 µM.

Compound `C=C1C(=O)[C@]23[C@H](O)[C@H]1CC[C@H]2[C@@]12CO[C@@]3(O)[C@@H](O)[C@@H]1C(C)(C)C[C@H]1O[C@H]12` displayed an IC50 of 5.74 µM.

System in another assay: not listed separately
Description: Antiproliferative activity against human KB/CP4 cells after 48 hrs by MTT assay. It counts as functional, cell-based. Conditions: KB/CP4, 48 h. In outline:
as §3
In the case of `C=C1C(=O)[C@]23[C@H](O)[C@H]1CC[C@H]2[C@]12C=CC(=O)C(C)(C)[C@H]1[C@H](O)[C@]3(O)OC2`, the IC50 worked out at 16.1 µM.

Regarding `C=C1C(=O)[C@]23[C@H](OC(=O)c4cccc(C)c4)[C@H]1CC[C@H]2[C@]12C=CCC(C)(C)[C@H]1[C@H](O)[C@]3(O)OC2`, 1.01 µM corresponded to half-maximal inhibition (IC50).

`C=C1C(=O)[C@]23[C@H](O)[C@H]1CC[C@H]2[C@@]12CO[C@@]3(O)[C@@H](O)[C@@H]1C(C)(C)C[C@H]1O[C@H]12` yielded a concentration for half-maximal inhibition (IC50) of 7.74 µM.

In a further assay the test system is Bel-7402. As to the kind of experiment: Antiproliferative activity against human Bel7402 cells at 1 uM after 72 hrs by MTT assay. It counts as functional, cell-based.
Settings: not given
With `C=C1C(=O)[C@]23[C@H](O)[C@H]1CC[C@H]2[C@]12C=CC(=O)C(C)(C)[C@H]1[C@H](O)[C@]3(O)OC2`, the outcome was Active.

System in another assay: not listed separately
As to the kind of experiment: Antiproliferative activity against human BEL7404/CP20 cells after 48 hrs by MTT assay. Type of assay: functional, cell-based. Conditions: BEL7404/CP20, 48 h. The method in brief: as §3
In the case of `C=C1C(=O)[C@]23[C@H](O)[C@H]1CC[C@H]2[C@]12C=CC(=O)C(C)(C)[C@H]1[C@H](O)[C@]3(O)OC2`, it took 15.1 µM to reach half-maximal inhibition (IC50).

Turning to `C=C1C(=O)[C@]23[C@H](OC(=O)c4cccc(C)c4)[C@H]1CC[C@H]2[C@]12C=CCC(C)(C)[C@H]1[C@H](O)[C@]3(O)OC2`, the IC50 was 3.42 µM.

`C=C1C(=O)[C@]23[C@H](O)[C@H]1CC[C@H]2[C@@]12CO[C@@]3(O)[C@@H](O)[C@@H]1C(C)(C)C[C@H]1O[C@H]12` yielded an IC50 of 21.6 µM.

Another assay relates to KB 3-1. Description: Antiproliferative activity against human KB-3-1 cells after 48 hrs by MTT assay. The conditions noted are these: KB 3-1, 48 h. It counts as functional, cell-based. The method in brief:
as §3
In turn, `C=C1C(=O)[C@]23[C@H](O)[C@H]1CC[C@H]2[C@]12C=CC(=O)C(C)(C)[C@H]1[C@H](O)[C@]3(O)OC2` gave an IC50 of 16.7 µM.

`C=C1C(=O)[C@]23[C@H](OC(=O)c4cccc(C)c4)[C@H]1CC[C@H]2[C@]12C=CCC(C)(C)[C@H]1[C@H](O)[C@]3(O)OC2` registered an IC50 of 6.21 µM.

On to `C=C1C(=O)[C@]23[C@H](O)[C@H]1CC[C@H]2[C@@]12CO[C@@]3(O)[C@@H](O)[C@@H]1C(C)(C)C[C@H]1O[C@H]12`, for which the midpoint of inhibition, the IC50, lay at 21 µM.

The test system of a further assay is NCI-H460. As to the kind of experiment: Antiproliferative activity against human NCI-H460 cells after 48 hrs by MTT assay. It counts as functional, cell-based. The conditions noted are these: NCI-H460, 48 h. The method in brief: as §3
In the case of `C=C1C(=O)[C@]23[C@H](O)[C@H]1CC[C@H]2[C@]12C=CC(=O)C(C)(C)[C@H]1[C@H](O)[C@]3(O)OC2`, the IC50 came out at 19.2 µM.

Consider `C=C1C(=O)[C@]23[C@H](OC(=O)c4cccc(C)c4)[C@H]1CC[C@H]2[C@]12C=CCC(C)(C)[C@H]1[C@H](O)[C@]3(O)OC2`, for which 2.44 µM corresponded to half-maximal inhibition (IC50).

Consider `C=C1C(=O)[C@]23[C@H](O)[C@H]1CC[C@H]2[C@@]12CO[C@@]3(O)[C@@H](O)[C@@H]1C(C)(C)C[C@H]1O[C@H]12`, for which half-maximal inhibition (IC50) required 8.81 µM.
